Results of several laboratories.
Protocols differ between the studies behind these lines.
Target: Ephrin type-A receptor 3 (EPHA3, Homo sapiens, UniProt P29320)
Residues used in one study (P29320 21-983): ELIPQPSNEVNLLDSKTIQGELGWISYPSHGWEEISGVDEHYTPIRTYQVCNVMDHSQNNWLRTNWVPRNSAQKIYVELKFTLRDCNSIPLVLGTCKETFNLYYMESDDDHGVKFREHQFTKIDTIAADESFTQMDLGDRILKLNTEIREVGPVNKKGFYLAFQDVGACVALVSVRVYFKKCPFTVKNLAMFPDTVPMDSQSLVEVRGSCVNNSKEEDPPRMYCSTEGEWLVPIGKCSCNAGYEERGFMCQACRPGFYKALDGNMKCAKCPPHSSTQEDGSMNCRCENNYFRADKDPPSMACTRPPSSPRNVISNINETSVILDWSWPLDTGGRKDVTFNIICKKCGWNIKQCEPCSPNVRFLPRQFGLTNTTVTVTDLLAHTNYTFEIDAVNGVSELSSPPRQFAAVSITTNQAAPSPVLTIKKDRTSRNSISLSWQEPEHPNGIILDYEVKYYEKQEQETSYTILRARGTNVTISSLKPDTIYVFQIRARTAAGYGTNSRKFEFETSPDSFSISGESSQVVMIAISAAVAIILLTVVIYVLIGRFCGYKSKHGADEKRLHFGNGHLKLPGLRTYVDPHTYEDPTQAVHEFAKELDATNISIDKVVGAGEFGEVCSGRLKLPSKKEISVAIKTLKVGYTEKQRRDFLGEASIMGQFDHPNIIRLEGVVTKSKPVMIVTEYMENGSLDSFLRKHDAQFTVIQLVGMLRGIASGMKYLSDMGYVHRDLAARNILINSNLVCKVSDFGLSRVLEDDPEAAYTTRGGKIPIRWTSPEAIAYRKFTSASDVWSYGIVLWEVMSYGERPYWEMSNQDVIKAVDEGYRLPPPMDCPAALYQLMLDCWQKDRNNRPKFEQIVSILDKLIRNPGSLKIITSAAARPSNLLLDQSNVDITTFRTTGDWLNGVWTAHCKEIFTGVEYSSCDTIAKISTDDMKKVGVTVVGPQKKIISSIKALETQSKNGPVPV

With `Nc1ncc(-c2nc(N3CCOCC3)nc(N3CCOCC3)n2)c(C(F)F)n1` the remaining binding was 69% (cell-free assay; competition with immobilised ligand; 10 µM).
With `COc1cc(Nc2ncc(F)c(Nc3ccc4c(n3)NC(=O)C(C)(C)O4)n2)cc(OC)c1OC` the inhibition was 90% (binding; competition with immobilised ligand; 10 µM).
`N#CC1(c2ccccn2)CCN(Cc2cc(C(=O)O)c(=O)n3ccccc23)CC1` has a remaining binding of 75% (cell-free assay; competition with immobilised ligand; 1 µM).
`COc1ncccc1-c1cnn2ccc(N3CCN(C(=O)OC(C)C)CC3)nc12` gave a remaining binding of 83% (binding; competition with immobilised ligand; 1 µM).
For `Cn1cc(-c2cccc(N3CCc4c(sc5c4CC(C)(C)C5)C3=O)c2CO)cc(Nc2ccncn2)c1=O`, the inhibition was -7% (enzyme activity; inhibitor; 1 µM).
`CC(C)(C)c1cc(C=C(C#N)C#N)cc(Br)c1O` has a remaining activity of 102% (enzyme activity; inhibitor; 0.5 µM).
`Cn1cc(-c2cc(F)cc(N3CCn4c(cc5c4CCCC5)C3=O)c2CO)cc(Nc2ccc(N3CCN(C4COC4)CC3)cn2)c1=O` gave an inhibition of 10% (enzyme activity; inhibitor; 0.1 µM).
`Cc1nn(C)cc1-c1nc2c(N3CCN(Cc4ccc(Cl)cc4)CC3)c(Cl)cnc2[nH]1` has a remaining binding of 100% (binding; competition with immobilised ligand; 1 µM).
With `Cn1cncc1[C@](O)(COc1ccc(C#N)cc1-c1ccc(OC(F)(F)F)cc1)c1ccc(C#N)cc1` the remaining binding was 90% (cell-free assay; competition with immobilised ligand; 1 µM).
The remaining signal of `O=c1[nH]c2ccccc2n1C1CCN(Cc2ccc(-c3[nH]c4cc5ncnc5cc4nc3-c3ccccc3)cc2)CC1` is reported as 71.9% (cell-free assay; 0.5 µM).
